Activity calls are given as the source filed them. The rule behind the calls is not given here.
How the values were obtained:
[1] = molecular target: T1, Polyunsaturated fatty acid 5-lipoxygenase (Homo sapiens, UniProt P09917); test: Inhibition of recombinant 5-lipoxygenase expressed in Escherichia coli BL21 using arachidonic acid as substrate incubated for 15 mins prior to substrate addition measured after 10 mins by HPLC analysis
T1 sequence (P09917 whole entry): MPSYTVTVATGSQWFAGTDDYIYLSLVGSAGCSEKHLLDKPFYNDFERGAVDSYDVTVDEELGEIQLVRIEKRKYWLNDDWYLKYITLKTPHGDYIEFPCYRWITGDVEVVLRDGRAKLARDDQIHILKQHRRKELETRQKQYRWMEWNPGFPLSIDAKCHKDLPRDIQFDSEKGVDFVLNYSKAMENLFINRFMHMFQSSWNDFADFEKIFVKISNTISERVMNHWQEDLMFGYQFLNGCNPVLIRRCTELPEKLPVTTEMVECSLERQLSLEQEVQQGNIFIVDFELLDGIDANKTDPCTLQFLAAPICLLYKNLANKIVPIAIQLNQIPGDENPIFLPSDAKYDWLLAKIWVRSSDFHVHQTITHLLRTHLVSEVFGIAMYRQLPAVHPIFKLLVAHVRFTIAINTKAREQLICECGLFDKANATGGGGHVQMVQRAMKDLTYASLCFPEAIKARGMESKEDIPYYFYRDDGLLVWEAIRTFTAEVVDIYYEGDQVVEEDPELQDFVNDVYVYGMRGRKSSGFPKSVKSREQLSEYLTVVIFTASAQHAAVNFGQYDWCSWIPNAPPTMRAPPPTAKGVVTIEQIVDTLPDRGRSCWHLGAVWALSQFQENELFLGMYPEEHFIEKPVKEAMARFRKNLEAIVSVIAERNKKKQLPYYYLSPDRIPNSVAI
Method in brief: (§1)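 Compounds were first tested at 30 μM, and IC50 values were determined only for those giving at least 50% inhibition. The 5-LO assay was cell-free with HPLC read-out, and the sEH assay used a fluorescence read-out.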

[2] = molecular target: T2, Bifunctional epoxide hydrolase 2 (Homo sapiens) (UniProt P34913); test: (§2) Inhibition of soluble epoxide hydrolase using (3-Phenyl-oxiranyl)-acetic acid cyano-(6-methoxy-naphthalen-2-yl)-methyl ester) as substrate incubated for 15 mins prior to substrate addition measured every min for 15 mins by fluorometry; method in brief: as §1
T2 sequence (whole entry): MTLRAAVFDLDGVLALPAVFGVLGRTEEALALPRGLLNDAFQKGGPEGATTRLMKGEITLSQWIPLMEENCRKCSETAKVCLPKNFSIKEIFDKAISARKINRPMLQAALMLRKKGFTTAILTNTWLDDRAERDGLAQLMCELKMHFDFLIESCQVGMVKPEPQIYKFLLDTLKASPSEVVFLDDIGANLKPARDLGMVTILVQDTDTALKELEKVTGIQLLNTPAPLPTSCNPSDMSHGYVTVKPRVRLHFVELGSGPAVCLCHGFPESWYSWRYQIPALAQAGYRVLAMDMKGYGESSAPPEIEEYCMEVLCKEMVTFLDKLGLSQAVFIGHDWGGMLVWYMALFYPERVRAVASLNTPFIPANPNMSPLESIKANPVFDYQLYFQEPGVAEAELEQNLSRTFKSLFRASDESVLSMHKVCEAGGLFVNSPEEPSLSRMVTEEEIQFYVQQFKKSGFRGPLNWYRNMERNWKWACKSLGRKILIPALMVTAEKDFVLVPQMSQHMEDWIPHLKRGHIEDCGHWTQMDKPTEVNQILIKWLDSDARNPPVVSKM

[3] = molecular target: T3, Bifunctional epoxide hydrolase 2 (Homo sapiens, UniProt P34913); test: as §2; method in brief: as §1
T3 sequence (P34913 whole entry): T2 sequence (whole entry)

IC50 [1] [µM] | inhibition [2] | IC50 [3] [µM] | Structure (SMILES)
– | – | 21 | COc1ccc(CC(=O)Nc2ccc(C)cc2)cc1OC
– | – | 1.6 | COc1ccc(NC(=O)c2cccc(-n3cnnn3)c2)cc1
2.7 | inactive | – | COc1ccc(-c2nc3cc(C)ccc3o2)cc1OC
– | – | 0.47 | Cn1nnc2cc(NC(=O)NCCC3=CCCCC3)ccc21

The next lines start with the compound.

Structure (SMILES) | IC50 [1] [µM] | inhibition [2] | IC50 [3] [µM]
COc1cccc(CNc2nc3ccccc3n2C)c1O | 7.6 | inactive | –
CC(C)CC(=O)Nc1nc2c(s1)CCc1ccccc1-2 | 16 | – | –
CN(C)c1ccc(-n2nc3ccc4ccccc4c3n2)cc1 | 2.2 | – | –
COc1ccc(/C=N/Nc2nc3ccccc3[nH]2)cc1OC | 8.1 | – | –
COc1ccc(-c2nc3cc(C)ccc3[nH]2)cc1OC | 36 | – | 3.5

Source: ChEMBL document CHEMBL2034900, “Dual-target virtual screening by pharmacophore elucidation and molecular shape filtering” (ACS Med Chem Lett, 2012)
